Km and inhibition data for three compounds are collected here from ChEMBL document CHEMBL1130251, “Enzymatic properties of the unnatural beta-L-enantiomers of 2',3'-dideoxyadenosine and 2',3'-didehydro-2',3'-dideoxyadenosine” (J Med Chem, 1997).

The test system of data set [1] is Nc1ncnc2c1ncn2[C@H]1C=C[C@@H](CO)O1. The experiment in a line: Inhibitory activity against human deoxycytidine kinase. The method, boiled down: (§1)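 Recombinant human deoxycytidine kinase (expressed in E. coli, purified) at 37 °C. Monophosphate formation measured by C-18 HPLC. Km and Vm from Lineweaver–Burk plots.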
Data set [2] has as its system Nc1ncnc2c1ncn2[C@H]1CC[C@@H](CO)O1. The experiment in a line: Inhibitory activity against Cytidine Kinase. The method, boiled down:
as §1

A short description of data set [3]: Inhibitory activity against purine nucleoside phosphorylases from human blood and calf spleen; NS, NI/Ino=nonsubstrate, noninhibitor/inhibitor. Type of data set: tissue-based. The gist of the method: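 Purine nucleoside phosphorylase from calf spleen (0.18 unit·mL⁻¹) or human blood (9 units·mL⁻¹) at 37 °C in 50 mM phosphate pH 7.5. Substrate tests used 50 μM nucleoside. Inhibition used 40 μM inosine with 100 μM test compound. Reaction media were analysed by C-18 HPLC.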

For data set [4], the target named is T1, Adenosine deaminase (Bos taurus) (UniProt P56658).
T1 sequence (whole entry): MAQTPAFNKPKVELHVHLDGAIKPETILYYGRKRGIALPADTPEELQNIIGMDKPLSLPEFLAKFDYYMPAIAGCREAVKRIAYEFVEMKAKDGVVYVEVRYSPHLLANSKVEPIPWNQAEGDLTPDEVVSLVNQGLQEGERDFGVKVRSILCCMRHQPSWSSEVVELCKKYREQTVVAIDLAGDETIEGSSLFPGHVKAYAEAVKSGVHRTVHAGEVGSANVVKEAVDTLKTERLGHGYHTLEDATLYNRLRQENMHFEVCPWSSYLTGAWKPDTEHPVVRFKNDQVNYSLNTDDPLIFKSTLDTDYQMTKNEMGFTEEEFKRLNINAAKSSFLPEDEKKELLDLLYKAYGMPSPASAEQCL
Put plainly: Inhibitory activity against bovine adenosine deaminase; very weak substrate or inhibitor. The gist of the method:
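Adenosine deaminase (calf intestinal mucosa, type VIII) at 37 °C in 50 mM phosphate pH 7.5. Substrate tests used 20–80 μM nucleoside and 0.01–1 unit enzyme, with HPLC product analysis. Inhibition was read by UV spectrometry with adenosine 20–100 μM. Ki was taken from Lineweaver–Burk plots assuming competitive inhibition.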

Deoxycytidine kinase (Homo sapiens), P27707, sequence (P27707 whole entry): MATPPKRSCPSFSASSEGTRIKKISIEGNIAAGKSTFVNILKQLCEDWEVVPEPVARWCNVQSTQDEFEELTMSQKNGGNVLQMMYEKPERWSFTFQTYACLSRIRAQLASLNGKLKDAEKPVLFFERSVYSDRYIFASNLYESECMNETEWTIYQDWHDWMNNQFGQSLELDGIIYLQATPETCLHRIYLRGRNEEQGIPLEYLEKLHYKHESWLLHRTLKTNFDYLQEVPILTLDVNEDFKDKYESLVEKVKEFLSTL

Take “Deoxycytidine kinase (Homo sapiens), P27707”: the Km in data set [1] was 620 µM; in data set [2], 220 µM.
Turning to `Nc1ncnc2c1ncn2[C@H]1CC[C@@H](CO)O1`, the Michaelis constant (Km) entry in data set [3] is recorded as “NS, NI/Ino”.
Consider `Nc1ncnc2c1ncn2[C@H]1C=C[C@@H](CO)O1`, for which the Km result in data set [3] is given as “NS, NI/Ino”. Also, the inhibition result in data set [4] is “very weak substrate or inhibitor”.
